Measurements from ChEMBL document CHEMBL1143386, “Prodrugs of perzinfotel with improved oral bioavailability” (J Med Chem, 2009).

Assays:
Blood [1] = assay: Biodistribution in Sprague-Dawley rat blood assessed as formation of perzinfotel at 10 mg/kg, po after 0.167 hrs; format: ADME, organism-based; parameters: dose 10 mg/kg, route oral; conditions: in vivo
Summary of the method: (§1)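 Male Sprague-Dawley rats given [14C]-labelled compound by oral gavage (parent at 30 mg/kg, prodrug at 10 mg/kg). Blood, plasma and brain taken at 0.167, 0.5, 1, 4, 8 and 24 h (n = 3 rats/time point). Total radioactivity measured in each matrix. Metabolite profiles from HPLC with in-line radioactivity detection.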

Plasma [2] = assay: Biodistribution in Sprague-Dawley rat plasma assessed as formation of perzinfotel at 10 mg/kg, po after 0.167 hrs; format: ADME, organism-based; parameters: dose 10 mg/kg, route oral; conditions: in vivo; summary of the method: as §1
Brain [3] = assay: Biodistribution in Sprague-Dawley rat brain assessed as formation of perzinfotel at 10 mg/kg, po after 0.167 hrs; format: ADME, organism-based; parameters: dose 10 mg/kg, route oral; conditions: in vivo; summary of the method: as §1
Blood [4] = assay: Biodistribution in Sprague-Dawley rat blood assessed as formation of perzinfotel at 10 mg/kg, po after 0.5 hrs; format: ADME, organism-based; parameters: dose 10 mg/kg, route oral; conditions: in vivo; summary of the method: as §1
Plasma [5] = assay: Biodistribution in Sprague-Dawley rat plasma assessed as formation of perzinfotel at 10 mg/kg, po after 0.5 hrs; format: ADME, organism-based; parameters: dose 10 mg/kg, route oral; conditions: in vivo; summary of the method: as §1
Brain [6] = assay: Biodistribution in Sprague-Dawley rat brain assessed as formation of perzinfotel at 10 mg/kg, po after 0.5 hrs; format: ADME, organism-based; parameters: dose 10 mg/kg, route oral; conditions: in vivo; summary of the method: as §1
Plasma [7] = assay: Stability in rat plasma assessed as conversion of benzoic acid [2-(8,9-dioxo-2,6-diaza-bicyclo[5.2.0]non-1(7)-en-2-yl)-ethyl]-hydroxy-phosphinoyloxymethyl ester to perzinfotel after 3 hrs by Lc/MS analysis; format: ADME, cell-free
Summary of the method: (§2)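 Dissolved at 0.05 mg/mL in rat plasma and incubated at 37 °C for 0–24 h. Samples quenched with acetonitrile and centrifuged; supernatant diluted and run on HPLC. Parent and conversion products quantified by peak area at 304 nm, corrected by internal standard, and confirmed by LC/MS. Kinetics fitted to a two-step first-order model.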

[8] = Chemical stability at pH 1 after 4 hrs; format: physicochemical; conditions: buffer, read-out: Stability
Summary of the method: (§3)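 Compound at 0.01 mg/mL final in a 9:1 mix of aqueous buffer (pH 1.0, 4.5, 6.6 or 7.4) or simulated gastric fluid with acetonitrile, held at 37 °C in the autosampler. Injected every 4 h over 24 h onto C8 HPLC. Percent remaining from peak area at 304 nm, corrected by internal standard; products confirmed by LC/MS (-ESI).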

[9] = Chemical stability at pH 4.5 after 4 hrs; format: physicochemical; conditions: buffer, read-out: Stability; summary of the method: as §3
[10] = Chemical stability at pH 6.6 after 4 hrs; format: physicochemical; conditions: buffer, read-out: Stability; summary of the method: as §3
[11] = Chemical stability at pH 7.4 after 4 hrs; format: physicochemical; conditions: buffer, read-out: Stability; summary of the method: as §3
[12] = Chemical stability in simulated gastric fluid after 4 hrs; format: physicochemical; conditions: read-out: Stability; summary of the method: as §3
[13] = Chemical stability in simulated intestinal bile fluid after 4 hrs; format: physicochemical; conditions: read-out: Stability
Summary of the method: (§4)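 Compound taken up in 9:1 simulated intestinal bile fluid:acetonitrile at a final 0.01 mg/mL, held in a 37 °C autosampler. HPLC injections every 4 h over 24 h. Percent remaining taken from peak area at 304 nm, corrected by internal standard. Products identified by LC/MS (-ESI).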

[14] = Chemical stability at pH 1 after 8 hrs; format: physicochemical; conditions: buffer, read-out: Stability; summary of the method: as §3
[15] = Chemical stability at pH 4.5 after 8 hrs; format: physicochemical; conditions: buffer, read-out: Stability; summary of the method: as §3
[16] = Chemical stability at pH 6.6 after 8 hrs; format: physicochemical; conditions: buffer, read-out: Stability; summary of the method: as §3
[17] = Chemical stability at pH 7.4 after 8 hrs; format: physicochemical; conditions: buffer, read-out: Stability; summary of the method: as §3
[18] = Chemical stability in simulated gastric fluid after 8 hrs; format: physicochemical; conditions: read-out: Stability; summary of the method: as §3
[19] = Chemical stability in simulated intestinal bile fluid after 8 hrs; format: physicochemical; conditions: read-out: Stability; summary of the method: as §4
[20] = Chemical stability at pH 1 after 12 hrs; format: physicochemical; conditions: buffer, read-out: Stability; summary of the method: as §3
[21] = Chemical stability at pH 4.5 after 12 hrs; format: physicochemical; conditions: buffer, read-out: Stability; summary of the method: as §3
[22] = Chemical stability at pH 6.6 after 12 hrs; format: physicochemical; conditions: buffer, read-out: Stability; summary of the method: as §3
[23] = Chemical stability at pH 7.4 after 12 hrs; format: physicochemical; conditions: buffer, read-out: Stability; summary of the method: as §3
[24] = Chemical stability in simulated gastric fluid after 12 hrs; format: physicochemical; conditions: read-out: Stability; summary of the method: as §3
[25] = Chemical stability in simulated intestinal bile fluid after 12 hrs; format: physicochemical; conditions: read-out: Stability
Summary of the method: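 Compound at 0.01 mg/mL final in a 9:1 mix of simulated intestinal bile fluid and acetonitrile at 37 °C. Fed-state medium pH 5.5 with 10 mM sodium taurocholate; fasted-state medium pH 6.0 with 1 mM. Sampled every 4 h to 24 h by HPLC. Percent remaining from 304 nm peak area, corrected by internal standard.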

[26] = Chemical stability at pH 1 after 16 hrs; format: physicochemical; conditions: buffer, read-out: Stability; summary of the method: as §3
[27] = Chemical stability at pH 4.5 after 16 hrs; format: physicochemical; conditions: buffer, read-out: Stability; summary of the method: as §3
[28] = Chemical stability at pH 6.6 after 16 hrs; format: physicochemical; conditions: buffer, read-out: Stability; summary of the method: as §3
[29] = Chemical stability at pH 7.4 after 16 hrs; format: physicochemical; conditions: buffer, read-out: Stability; summary of the method: as §3
[30] = Chemical stability in simulated gastric fluid after 16 hrs; format: physicochemical; conditions: read-out: Stability; summary of the method: as §3
[31] = Chemical stability in simulated intestinal bile fluid after 16 hrs; format: physicochemical; conditions: read-out: Stability; summary of the method: as §4
[32] = Chemical stability at pH 1 after 20 hrs; format: physicochemical; conditions: buffer, read-out: Stability; summary of the method: as §3
[33] = Chemical stability at pH 4.5 after 20 hrs; format: physicochemical; conditions: buffer, read-out: Stability; summary of the method: as §3
[34] = Chemical stability at pH 6.6 after 20 hrs; format: physicochemical; conditions: buffer, read-out: Stability; summary of the method: as §3
[35] = Chemical stability at pH 7.4 after 20 hrs; format: physicochemical; conditions: buffer, read-out: Stability; summary of the method: as §3
[36] = Chemical stability in simulated gastric fluid after 20 hrs; format: physicochemical; conditions: read-out: Stability; summary of the method: as §3
[37] = Chemical stability in simulated intestinal bile fluid after 20 hrs; format: physicochemical; conditions: read-out: Stability; summary of the method: as §4
[38] = Chemical stability at pH 1 after 24 hrs; format: physicochemical; conditions: buffer, read-out: Stability; summary of the method: as §3
[39] = Chemical stability at pH 4.5 after 24 hrs; format: physicochemical; conditions: buffer, read-out: Stability; summary of the method: as §3
[40] = Chemical stability at pH 6.6 after 24 hrs; format: physicochemical; conditions: buffer, read-out: Stability; summary of the method: as §3
[41] = Chemical stability at pH 7.4 after 24 hrs; format: physicochemical; conditions: buffer, read-out: Stability; summary of the method: as §3
[42] = Chemical stability in simulated gastric fluid after 24 hrs; format: physicochemical; conditions: read-out: Stability; summary of the method: as §3
[43] = Chemical stability in simulated intestinal bile fluid after 24 hrs; format: physicochemical; conditions: read-out: Stability; summary of the method: as §4
[44] = Half life in Sprague-Dawley rat plasma assessed as loss of 3-{2[8,9-Dioxo-2,6-diazabicyclo[5.2.0-[non-1(7)-en-2-yl}-3-oxido-7-oxo-7-phenyl-2,4,6-trioxa-3-phosphahept-1-yl Benzoate; format: ADME; summary of the method: as §2
[45] = Half life in pH 8.5 buffer assessed as loss of 3-{2[8,9-Dioxo-2,6-diazabicyclo[5.2.0-[non-1(7)-en-2-yl}-3-oxido-7-oxo-7-phenyl-2,4,6-trioxa-3-phosphahept-1-yl Benzoate; format: physicochemical
Summary of the method: (§5)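 Compound at a final 0.01 mg/mL in 9:1 pH 8.5 buffer or simulated intestinal fluid:acetonitrile, 37 °C. HPLC injections every 4 h over 24 h, with peak area at 304 nm corrected by internal standard and identities confirmed by LC/MS. Conversion kinetics fitted to a two-step first-order model to give rate constants, half-lives and Tmax of the hemiester.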

[46] = Half life in simulated intestinal fluid assessed as loss of 3-{2[8,9-Dioxo-2,6-diazabicyclo[5.2.0-[non-1(7)-en-2-yl}-3-oxido-7-oxo-7-phenyl-2,4,6-trioxa-3-phosphahept-1-yl Benzoate; format: physicochemical; summary of the method: as §5
Glutamate NMDA receptor = assay: Displacement of [3H]CGP-39653 from rat brain NMDA receptor
Summary of the method: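 Competitive displacement of [3H]CGP-39653 at the NMDA recognition site, using rat whole-brain membranes.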

[47] = target: Glutamate NMDA receptor (Rattus norvegicus) (UniProt P35439+Q00959+Q00960+Q00961+Q62645+Q8VHN2+Q9R1M7); assay: Antagonist activity at rat brain NMDA receptor assessed as inhibition of glutamate-induced [3H]TCP binding at 300 uM
Summary of the method: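 Functional NMDA antagonism was measured as inhibition of glutamate-stimulated [3H]-TCP binding to rat whole-brain membranes. The value is percent inhibition at a single concentration.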

Rattus norvegicus = species on record: Rattus norvegicus; assay: Antinociceptive activity in Sprague-Dawley rat assessed as reversal of PGE2-induced thermal hypersensitivity after 5 hrs; format: functional
Summary of the method: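 Male Sprague-Dawley rats (200-250 g) fasted ~16 h and dosed orally in 2% Tween-80/0.5% methylcellulose (1 mL/kg) 0.5-48 h before intradermal PGE2 (0.1 mg in 50 µL). Tail-withdrawal latency was read 30 min later in water at 34-58 °C, with a 20 s cutoff. T10 from each rat's temperature-effect curve; within-subjects repeated-measures ANOVA, p < 0.05.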

O=C(OCOP(=O)(CCN1CCCNc2c1c(=O)c2=O)OCOC(=O)c1ccccc1)c1ccccc1
Drug uptake (Blood [1]): 88%
Drug uptake (Plasma [2]): 88%
Drug uptake (Brain [3]): 88%
Drug uptake (Blood [4]): 98%
Drug uptake (Plasma [5]): 98%
Drug uptake (Brain [6]): 98%
Stability (Plasma [7]): 90%
remaining at 4 h [8]: 99.7%
remaining at 4 h [9]: 100%
remaining at 4 h [10]: 98.1%
remaining at 4 h [11]: 91.6%
remaining at 4 h [12]: 99.6%
remaining at 4 h [13]: 99.5%
remaining at 8 h [14]: 99.3%
remaining at 8 h [15]: 100%
remaining at 8 h [16]: 95.7%
remaining at 8 h [17]: 83.2%
remaining at 8 h [18]: 99.3%
remaining at 8 h [19]: 99.3%
remaining at 12 h [20]: 98.9%
remaining at 12 h [21]: 99.8%
remaining at 12 h [22]: 93.7%
remaining at 12 h [23]: 75.6%
remaining at 12 h [24]: 99%
remaining at 12 h [25]: 98.6%
remaining at 16 h [26]: 98.5%
remaining at 16 h [27]: 99.7%
remaining at 16 h [28]: 91.5%
remaining at 16 h [29]: 68.7%
remaining at 16 h [30]: 98.7%
remaining at 16 h [31]: 98.6%
remaining at 20 h [32]: 98%
remaining at 20 h [33]: 99.5%
remaining at 20 h [34]: 89.4%
remaining at 20 h [35]: 62.2%
remaining at 20 h [36]: 98.3%
remaining at 20 h [37]: 98.5%
remaining at 24 h [38]: 97.9%
remaining at 24 h [39]: 99.5%
remaining at 24 h [40]: 87.4%
remaining at 24 h [41]: 56.7%
remaining at 24 h [42]: 98%
remaining at 24 h [43]: 98.1%
half-life [44]: < 4.2 min
half-life [45]: 1.84 h
half-life [46]: 3.57 h
IC50 (Glutamate NMDA receptor): 4.2 µM
inhibition [47]: 8%
ED50 (Rattus norvegicus): 10 mg/kg
